Data as given in ChEMBL document CHEMBL1166000, “Maximizing chemical diversity of fungal metabolites: biogenetically related Heptaketides of the endolichenic fungus Corynespora sp. (1)” (J Nat Prod, 2010).
Calls of active or inactive are those of the source. The rule behind the calls is not given here.

What was measured:
PC-3M [1] = assay: Inhibition of human PC3M cell migration at 5 uM by wound-healing assay; format: functional, cell-based
PC-3M [2] = assay: Inhibition of cell proliferation in human PC3M cells at 5 uM after 40 hrs by MTT assay; format: functional, cell-based
How it was run: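 Antiproliferative (cytotoxicity) screen by the MTT method, with each compound tested at a single concentration of 5 µM.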

SMILES | inhibition (PC-3M [1]) | inhibition (PC-3M [2])
COc1cc(OC)c2c(c1)C(=O)c1cc(C)ncc1C2=O | inactive | inactive
COc1cc(OC)c2c(c1O)C(=O)c1cc(C)ncc1C2=O | inactive | inactive
COc1cc(OC)c2c(c1)[C@H](O)C1C[C@](C)(O)OCC1C2=O (stereo partly drawn) | inactive | inactive
COc1cc(O)cc2c1C(=O)C1=C(C[C@](C)(O)OC1)C2=O | inactive | inactive
COc1cc(OC)c2c(c1)C(=O)C1=C(CO[C@@](C)(O)C1)C2=O | inactive | inactive
COc1cc2c(c(OC)c1O)C(=O)C1=C(C[C@](C)(O)OC1)C2=O | inactive | inactive
COc1cc(OC)c2c(c1)C(=O)C1=C(C2=O)C(OC)OC(C)=C1 (stereo not drawn) | inactive | inactive
COc1cc(OC)c2c(c1O)C(=O)C1=C(CO[C@@](C)(O)C1)C2=O | inactive | inactive
COc1cc(O)c2c(c1)[C@H](O)C1C[C@](C)(O)OCC1C2=O (stereo partly drawn) | inactive | inactive
